Each structure is given as a SMILES string. Several values for one entry are separate records, joined by “and”; a condition that tells them apart may be missing. Equal values may be shown once. Activity calls are given as the source filed them.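 The calls were made as follows: active = fitted dose curve reaching 40% activation within the tested dose range; inconclusive = no clear call, values can overlap the other calls; inactive = the rest, or activity opposite the expected rise.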

System in the first test: not listed separately
Briefly: HRE-luciferase reporter activators in U2OS cells, dose response, cell-based, luminescence, U2OS HRE-luc, dry powder, set 6 (AID 493195). Conditions: U2OS HRE-luciferase reporter, luminescence, HIF activation; at 38 µM (top of the series). The gist of the method:
(§1)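 System: U2OS cells with stable HRE-driven luciferase / Amount: 6,000 cells/well / Doses: 8 concentrations, 3-fold steps, 7.5 mM stock / Incubation: 24 h cell rest, then 24 h compound exposure, 37 °C, 21% O2 / Signal: Steady-Glo luciferase luminescence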
Background: A reporter such as luciferase makes a cellular process visible.
As to `Cn1c(-c2ccccc2)cnc1Nc1nc(-c2ccccn2)nnc1-c1ccccc1`, the activation is -1.62% (inactive).
Take `CC1CN(Cc2ccc(O)c3ncccc23)CC(C)O1` (stereo unspecified): the activation was 2.48% (inactive).
Consider `Cn1c(NC(=O)c2cc(-c3ccccc3)on2)nc2ccccc21`, for which the activation was -0.522% (inactive).
`O=C(Nc1nc(-c2ccccc2)cs1)c1cc(-c2ccccc2)on1`: the activation was -0.156% (inactive).
Consider `Oc1ccc(CN2CCc3ccccc3C2)c2cccnc12`, for which the activation is 5.7% (inactive).
With `Cc1ccc(CNC(=O)c2cc(-c3ccccc3)on2)cc1`, the activation is -0.243% (inactive).
For the compound `Cc1cccc(CNC(=O)c2cc(-c3ccccc3)on2)c1`, the activation was -0.241% (inactive).
`CC(C)(C)OC(=O)N1CCN(Cc2ccc(O)c3ncccc23)CC1`: the activation was 9.74% (inactive).
In the case of `O=C(c1cc(-c2ccccc2)on1)N1CCC(CO)CC1`, the activation is 0.347% (inactive).
As for `Cc1ccccc1CNC(=O)c1cc(-c2ccccc2)on1`, the activation is -0.171% (inactive).
On the same count and under the same terms, next, `O=C(Nc1ncc2ccccc2n1)c1cc(-c2ccccc2)on1`: 0.873% (inactive); `CN1CCN(C(=O)c2cc(-c3ccccc3)on2)CC1`: -0.469% (inactive); `O=C(Nc1nc2ccccc2s1)c1cc(-c2ccccc2)on1`: 0.068% (inactive).
The same measure, in the same setting: the result for `O=C(NC1Cc2ccccc2C1)c1cc(-c2ccccc2)on1` reads 0.84% (inactive); that for `Cc1cccc(NC(=O)c2cc(-c3ccccc3)on2)n1`, -0.083% (inactive); that for `O=C(Nc1cn2ccccc2n1)c1cc(-c2ccccc2)on1`, 0.943% (inactive).
The same measure, in the same setting: next, `O=C(NCC1CC1)c1cc(-c2ccccc2)on1`: 19.6% (inactive); `OCC1CCN(Cc2ccc(O)c3ncccc23)CC1`: 44.4% (inactive).
Turning to `O=C(Nc1cnc2ccccc2c1)c1cc(-c2ccccc2)on1`, the activation was 0.224% (inactive).
As to `O=C(NCCN1CCCCC1)c1cc(-c2ccccc2)on1`, the activation is 0.598% (inactive).
Take `O=C(NCC1CCCCC1)c1cc(-c2ccccc2)on1`: the activation was 1.39% (inactive).
Same read-out and setting: next, `O=C(NCCCO)c1cc(-c2ccccc2)on1`: 16.3% (inactive); `O=C(NCCN1CCOCC1)c1cc(-c2ccccc2)on1`: 20.9% (inactive).
With `O=C(NCc1ccccc1)c1cc(-c2ccccc2)on1`, the activation is 1.19% (inactive).
For `Cn1c(-c2ccccc2)cnc1NC(=O)c1cc(-c2ccccc2)on1`, the activation is -0.441% (inactive).
As for `CN(C)CCNC(=O)c1cc(-c2ccccc2)on1`, the activation was 0.398% (inactive).
`N#CC1(c2ccccc2)CCN(Cc2ccc(O)c3ncccc23)CC1`: the activation was 7.8% (inactive).
`Oc1ccc(CNC2CCc3ccccc32)c2cccnc12` (stereo unspecified): the activation was 15.9% (inactive).
Regarding `O=C(c1cc(-c2ccccc2)on1)N1CCN(c2ccncc2)CC1`, the activation is -0.05% (inactive).
For the compound `O=C(NC1CCc2ccccc2C1)c1cc(-c2ccccc2)on1` (stereo unspecified), the activation was 1.01% (inactive).
Consider `O=C(c1cc(-c2ccccc2)on1)N1CCC(N2CCOCC2)CC1`, for which the activation is -0.46% (inactive).
Take `O=C(c1cc(-c2ccccc2)on1)N1CCc2cccnc21`: the activation was -0.142% (inactive).
Consider `O=C(c1cc(-c2ccccc2)on1)N1CCC(N2CCCC2)CC1`, for which the activation was -0.666% (inactive).
Still for that read-out and setting: next, `O=C(Nc1ccc2ccccc2n1)c1cc(-c2ccccc2)on1`: -0.178% (inactive); `O=C(Nc1ncc(-c2ccccc2)o1)c1cc(-c2ccccc2)on1`: -0.076% (inactive); `CC(C)(C)CCNC(=O)c1cc(-c2ccccc2)on1`: 9.01% (inactive).
As to `Cc1ccc(NC(=O)c2cc(-c3ccccc3)on2)cn1`, the activation is -0.191% (inactive).
Take `O=C(Nc1nnc(-c2ccccc2)s1)c1cc(-c2ccccc2)on1`: the activation is -0.274% (inactive).

The next test relates to U2OS HRE-luciferase reporter, luminescence, HIF activation. The test is described as above.
Conditions: not given
The gist of the method: as §1
On to `OCCCNc1nc(-c2ccccn2)nnc1-c1ccccc1`, for which the AC40 is 16.7 µM.
On to `C[C@H](Nc1nc(-c2ccccn2)nnc1-c1ccccc1)C1CCCCC1`, for which the AC40 is 2.23 µM.
In the case of `C[C@@H](Nc1nc(-c2ccccn2)nnc1-c1ccccc1)C1CCCCC1`, the AC40 is 4.3 µM.
Regarding `CN1CCN(c2nc(-c3ccccn3)nnc2-c2ccccc2)CC1`, the AC40 was 15.8 µM.
For `c1ccc(-c2nnc(-c3ccccn3)nc2Nc2nc3ccccc3s2)cc1`, the AC40 is 5.02 µM.
The same measure, in the same setting: next, `COc1cccc(CNc2nc(-c3ccccn3)nnc2-c2ccccc2)c1`: 2.43 µM; `Cc1ccc(CNc2nc(-c3ccccn3)nnc2-c2ccccc2)cc1C`: 1.48 µM; `Oc1ccc(CN2CCc3ccccc3C2)c2cccnc12`: 5.32 µM.
In the case of `Cc1ccc(CNc2nc(-c3ccccn3)nnc2-c2ccccc2)cc1`, the AC40 was 2.72 µM.
As to `c1ccc(-c2cnc(Nc3nc(-c4ccccn4)nnc3-c3ccccc3)s2)cc1`, the AC40 is 31.4 µM.
Regarding `O=C(NCCCCO)c1cc(-c2ccccc2)on1`, the AC40 is 24.2 µM.
On the same count and under the same terms, the result for `Clc1cccc(CNc2nc(-c3ccccn3)nnc2-c2ccccc2)c1` reads 1.87 µM; that for `CC(Nc1nc(-c2ccccn2)nnc1-c1ccccc1)c1ccccc1` (stereo unspecified), 2.53 µM.
Regarding `c1ccc(-c2nnc(-c3ccccn3)nc2N2CCC(N3CCOCC3)CC2)cc1`, the AC40 is 8.15 µM.
On to `COc1ccccc1N1CCN(Cc2ccc(O)c3ncccc23)CC1`, for which the AC40 is 33 µM.
Regarding `c1ccc(-c2nnc(-c3ccccn3)nc2NCC2CC2)cc1`, the AC40 was 7.2 µM.
Consider `C=CCNc1nc(-c2ccccn2)nnc1-c1ccccc1`, for which the AC40 was 6.56 µM.
With `CN(C)c1nc(-c2ccccn2)nnc1-c1ccccc1`, the AC40 was 10.5 µM.
Regarding `Cc1cccc(CNc2nc(-c3ccccn3)nnc2-c2ccccc2)c1`, the AC40 is 3.83 µM.
Take `OCC1CCN(c2nc(-c3ccccn3)nnc2-c2ccccc2)CC1`: the AC40 is 18.8 µM.
Turning to `Oc1ccc(CN2CCC(Cc3ccccc3)CC2)c2cccnc12`, the AC40 is 26.5 µM.
Consider `c1ccc(-c2nnc(-c3ccccn3)nc2Nc2cnc3ccccc3n2)cc1`, for which the AC40 was 7.11 µM.
Regarding `c1ccc(-c2nnc(-c3ccccn3)nc2NCc2ccccn2)cc1`, the AC40 was 18.5 µM.
Still for that read-out and setting: next, `c1ccc(-c2nnc(-c3ccccn3)nc2NCCCN2CCOCC2)cc1`: 10.7 µM; `c1ccc(-c2nnc(-c3ccccn3)nc2NCCc2ccccn2)cc1`: 10.1 µM.
Same read-out and setting: next, `c1ccc(-c2nnc(-c3ccccn3)nc2N2CCN(c3ccncc3)CC2)cc1`: 7.78 µM; `Cc1ccc(Nc2nc(-c3ccccn3)nnc2-c2ccccc2)cn1`: 9.36 µM.
Regarding `Oc1ccc(CNC2Cc3ccccc3C2)c2cccnc12`, the AC40 was 32.6 µM.
The same measure, in the same setting: the result for `CCCCNC(=O)c1cc(-c2ccccc2)on1` reads 28.5 µM; that for `c1ccc(-c2nnc(-c3ccccn3)nc2NCCN2CCOCC2)cc1`, 11.6 µM.
Still for that read-out and setting: next, `c1ccc(-c2nnc(-c3ccccn3)nc2NCC2CCCCC2)cc1`: 4.15 µM; `c1ccc(-c2nnc(-c3ccccn3)nc2N2CCC(c3ccccc3)C2)cc1` (stereo unspecified): 1.54 µM.
Turning to `c1ccc(CNc2nc(-c3ccccn3)nnc2-c2ccccc2)cc1`, the AC40 is 5.43 µM.
Regarding `c1ccc(-c2csc(Nc3nc(-c4ccccn4)nnc3-c3ccccc3)n2)cc1`, the AC40 is 24.6 µM.
As to `c1ccc(CCNc2nc(-c3ccccn3)nnc2-c2ccccc2)cc1`, the AC40 was 2.14 µM.
On to `Cc1ccccc1CNc1nc(-c2ccccn2)nnc1-c1ccccc1`, for which the AC40 is 4.31 µM.
On to `Oc1ccc(CN2CCC3CCCCC3C2)c2cccnc12` (stereo unspecified), for which the AC40 was 21.3 µM.
`CC(C)(C)CCNc1nc(-c2ccccn2)nnc1-c1ccccc1`: the AC40 was 3.35 µM and 1.68 µM.
In the case of `c1ccc(-c2nnc(Nc3nc(-c4ccccn4)nnc3-c3ccccc3)s2)cc1`, the AC40 was 4.75 µM.
Regarding `c1ccc(-c2nnc(-c3ccccn3)nc2NCC2CCOCC2)cc1`, the AC40 is 18.3 µM.
Take `COc1ccc(CNc2nc(-c3ccccn3)nnc2-c2ccccc2)cc1`: the AC40 was 2.51 µM.
As to `c1ccc(-c2nnc(-c3ccccn3)nc2NCc2cccnc2)cc1`, the AC40 is 20.7 µM.
Same read-out and setting: the result for `CC(C)(C)c1ccc(CNc2nc(-c3ccccn3)nnc2-c2ccccc2)cc1` reads 1.13 µM; that for `c1ccc(-c2cccc(CNc3nc(-c4ccccn4)nnc3-c3ccccc3)c2)cc1`, 1.27 µM; that for `c1ccc(-c2ccc(CNc3nc(-c4ccccn4)nnc3-c3ccccc3)cc2)cc1`, 0.917 µM.
As for `c1ccc(-c2nnc(-c3ccccn3)nc2N2CCC(C3CCCCC3)C2)cc1` (stereo unspecified), the AC40 was 1.78 µM.
Turning to `Cc1cccc(Nc2nc(-c3ccccn3)nnc2-c2ccccc2)n1`, the AC40 is 11.2 µM.
In the case of `O=C(NCCCn1ccnc1)c1cc(-c2ccccc2)on1`, the AC40 is 26.5 µM.

The values above are taken from PubChem BioAssay AID493195 (Broad Institute, 2011).
